Values after ≈ are worked out from the molar mass of the structure shown.
How the values were obtained:
Assay type in all cases: functional
Escherichia coli [1] = test: Antibacterial activity against beta-lactamase-positive ESBL-positive Escherichia coli E456 assessed as mutant prevention concentration after overnight incubation
How it was run: (§1)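 Overnight growth on blood trypticase soy agar (35°C, air) was resuspended in 0.9% saline and counted on drug-free Mueller-Hinton agar. […] Colonies were retested by agar dilution to confirm mutants. MPC was the lowest concentration preventing resistant-mutant growth.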

Escherichia coli [2] = test: Antibacterial activity against beta-lactamase-negative Escherichia coli E408 assessed as mutant prevention concentration after overnight incubation
Escherichia coli [3] = test: Antibacterial activity against beta-lactamase-positive ESBL-positive Escherichia coli E452 incubated up to 7 days by agar dilution method; details: E452, 168 h
How it was run: (§2)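 MIC by CLSI agar dilution, with quality-control strains in each run. Beta-lactamase status was set by 30 μg cefazolin Kirby-Bauer disk diffusion. ESBL status was set by cefotaxime and ceftazidime disks (30 μg) with and without clavulanic acid (10 μg).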

Klebsiella pneumoniae [4] = test: Antibacterial activity against beta-lactamase-positive ESBL-positive Klebsiella pneumoniae E475 incubated up to 7 days by agar dilution method; details: E475, 168 h
Escherichia coli [5] = test: Antibacterial activity against beta-lactamase-negative Escherichia coli E346 assessed as mutant prevention concentration after overnight incubation
Klebsiella pneumoniae [6] = test: Antibacterial activity against beta-lactamase-positive ESBL-negative Klebsiella pneumoniae E480 incubated up to 7 days by agar dilution method; details: E480, 168 h
Klebsiella pneumoniae [7] = test: Antibacterial activity against beta-lactamase-positive ESBL-positive Klebsiella pneumoniae E476 incubated up to 7 days by agar dilution method; details: E476, 168 h
Escherichia coli [8] = test: Antibacterial activity against beta-lactamase-negative Escherichia coli E409 […] by agar dilution method
Escherichia coli [9] = test: Antibacterial activity against beta-lactamase-positive ESBL-negative Escherichia coli E483 assessed as mutant prevention concentration after overnight incubation; how it was run: as §1
Escherichia coli [10] = test: Antibacterial activity against beta-lactamase-negative Escherichia coli E424 assessed as mutant prevention concentration after overnight incubation
Escherichia coli [11] = test: Antibacterial activity against beta-lactamase-negative Escherichia coli E347 assessed as mutant prevention concentration after overnight incubation
Escherichia coli [12] = test: Antibacterial activity against beta-lactamase-positive ESBL-positive Escherichia coli E446 incubated up to 7 days by agar dilution method; details: E446, 168 h; how it was run: as §2
Klebsiella pneumoniae [13] = test: Antibacterial activity against beta-lactamase-positive ESBL-negative Klebsiella pneumoniae E472 assessed as mutant prevention concentration after overnight incubation; how it was run: as §1
Escherichia coli [14] = test: Antibacterial activity against beta-lactamase-positive ESBL-positive Escherichia coli E465 assessed as mutant prevention concentration after overnight incubation; how it was run: as §1
Escherichia coli [15] = test: Antibacterial activity against beta-lactamase-positive ESBL-negative Escherichia coli E484 assessed as mutant prevention concentration after overnight incubation; how it was run: as §1
Klebsiella pneumoniae [16] = test: Antibacterial activity against beta-lactamase-positive ESBL-positive Klebsiella pneumoniae E457 incubated up to 7 days by agar dilution method; details: E457, 168 h; how it was run: as §2
Escherichia coli [17] = test: Antibacterial activity against beta-lactamase-positive ESBL-negative Escherichia coli E430 assessed as mutant prevention concentration after overnight incubation; how it was run: as §1
Escherichia coli [18] = test: Antibacterial activity against beta-lactamase-positive ESBL-negative Escherichia coli E483 […] by agar dilution method
Escherichia coli [19] = test: Antibacterial activity against beta-lactamase-positive ESBL-positive Escherichia coli E459 assessed as mutant prevention concentration after overnight incubation; how it was run: as §1
Escherichia coli [20] = test: Antibacterial activity against beta-lactamase-negative Escherichia coli E425 assessed as mutant prevention concentration after overnight incubation
Escherichia coli [21] = test: Antibacterial activity against beta-lactamase-positive ESBL-positive Escherichia coli E450 incubated up to 7 days by agar dilution method; details: E450, 168 h; how it was run: as §2
Escherichia coli [22] = test: Antibacterial activity against beta-lactamase-negative Escherichia coli E344 assessed as mutant prevention concentration after overnight incubation
Klebsiella pneumoniae [23] = test: Antibacterial activity against beta-lactamase-negative Klebsiella pneumoniae E419 incubated up to 7 days by agar dilution method; details: E419, 168 h
Klebsiella pneumoniae [24] = test: Antibacterial activity against beta-lactamase-negative Klebsiella pneumoniae E361 incubated up to 7 days by agar dilution method; details: E361, 168 h
Klebsiella pneumoniae [25] = test: Antibacterial activity against beta-lactamase-negative Klebsiella pneumoniae E420 incubated up to 7 days by agar dilution method; details: E420, 168 h; how it was run: as §2
Klebsiella pneumoniae [26] = test: Antibacterial activity against beta-lactamase-positive ESBL-positive Klebsiella pneumoniae E457 assessed as mutant prevention concentration after overnight incubation; how it was run: as §1
Klebsiella pneumoniae [27] = test: Antibacterial activity against beta-lactamase-negative Klebsiella pneumoniae E360 incubated up to 7 days by agar dilution method; details: E360, 168 h
Escherichia coli [28] = test: Antibacterial activity against beta-lactamase-negative Escherichia coli E409 assessed as mutant prevention concentration after overnight incubation
Acinetobacter baumannii [29] = test: Antibacterial activity against Acinetobacter baumannii A851 assessed as mutant prevention concentration after overnight incubation
Pseudomonas aeruginosa [30] = test: Antibacterial activity against Pseudomonas aeruginosa P322 assessed as mutant prevention concentration after overnight incubation
Pseudomonas aeruginosa [31] = test: Antibacterial activity against Pseudomonas aeruginosa P358 assessed as mutant prevention concentration after overnight incubation
Acinetobacter baumannii [32] = test: Antibacterial activity against Acinetobacter baumannii A896 assessed as mutant prevention concentration after overnight incubation
Acinetobacter baumannii [33] = test: Antibacterial activity against Acinetobacter baumannii A890 assessed as mutant prevention concentration after overnight incubation
Acinetobacter baumannii [34] = test: Antibacterial activity against Acinetobacter baumannii A884 assessed as mutant prevention concentration after overnight incubation
Pseudomonas aeruginosa [35] = test: Antibacterial activity against Pseudomonas aeruginosa P337 assessed as mutant prevention concentration after overnight incubation
Pseudomonas aeruginosa [36] = test: Antibacterial activity against Pseudomonas aeruginosa P328 assessed as mutant prevention concentration after overnight incubation
Pseudomonas aeruginosa [37] = test: Antibacterial activity against Pseudomonas aeruginosa P332 assessed as mutant prevention concentration after overnight incubation
Pseudomonas aeruginosa [38] = test: Antibacterial activity against Pseudomonas aeruginosa P327 assessed as mutant prevention concentration after overnight incubation
Pseudomonas aeruginosa [39] = test: Antibacterial activity against Pseudomonas aeruginosa P340 assessed as mutant prevention concentration after overnight incubation
Acinetobacter baumannii [40] = test: Antibacterial activity against Acinetobacter baumannii A910 assessed as mutant prevention concentration after overnight incubation
Pseudomonas aeruginosa [41] = test: Antibacterial activity against Pseudomonas aeruginosa P323 assessed as mutant prevention concentration after overnight incubation
Acinetobacter baumannii [42] = test: Antibacterial activity against Acinetobacter baumannii A897 assessed as mutant prevention concentration after overnight incubation
Acinetobacter baumannii [43] = test: Antibacterial activity against Acinetobacter baumannii A848 assessed as mutant prevention concentration after overnight incubation
Acinetobacter baumannii [44] = test: Antibacterial activity against Acinetobacter baumannii A850 assessed as mutant prevention concentration after overnight incubation
Pseudomonas aeruginosa [45] = test: Antibacterial activity against Pseudomonas aeruginosa P352 assessed as mutant prevention concentration after overnight incubation
Acinetobacter baumannii [46] = test: Antibacterial activity against Acinetobacter baumannii A912 assessed as mutant prevention concentration after overnight incubation
Acinetobacter baumannii [47] = test: Antibacterial activity against Acinetobacter baumannii A903 assessed as mutant prevention concentration after overnight incubation
Acinetobacter baumannii [48] = test: Antibacterial activity against Acinetobacter baumannii A911 assessed as mutant prevention concentration after overnight incubation
Pseudomonas aeruginosa [49] = test: Antibacterial activity against Pseudomonas aeruginosa P370 assessed as mutant prevention concentration after overnight incubation

C[C@@H](O)[C@H]1C(=O)N2C(C(=O)O)=C(S[C@@H]3CN[C@H](C(=O)Nc4cccc(C(=O)O)c4)C3)[C@H](C)[C@H]12 showed an MPC (Escherichia coli [1]) of 2 µg/mL, an MPC (Escherichia coli [2]) of 0.06 µg/mL and an MIC (Escherichia coli [3]) of 0.03 µg/mL (≈ 0.0631 µM). For the same compound, the MIC (Klebsiella pneumoniae [4]) was 8 µg/mL (≈ 16.8 µM), the MPC (Escherichia coli [5]) was 0.03 µg/mL and the MIC (Klebsiella pneumoniae [6]) was 8 µg/mL (≈ 16.8 µM). The MIC (Klebsiella pneumoniae [7]) was 8 µg/mL (≈ 16.8 µM), the MIC (Escherichia coli [8]) was 0.016 µg/mL (≈ 0.0336 µM) and the MPC (Escherichia coli [9]) was 64 µg/mL. The MPC (Escherichia coli [10]) was 0.06 µg/mL, the MPC (Escherichia coli [11]) was 0.03 µg/mL and the MIC (Escherichia coli [12]) was 0.25 µg/mL (≈ 0.526 µM). The MPC (Klebsiella pneumoniae [13]) was 64 µg/mL, the MPC (Escherichia coli [14]) was 8 µg/mL and the MPC (Escherichia coli [15]) was 128 µg/mL. The MIC (Klebsiella pneumoniae [16]) was 0.03 µg/mL (≈ 0.0631 µM), the MPC (Escherichia coli [17]) was >0.5 µg/mL and the MIC (Escherichia coli [18]) was 4 µg/mL (≈ 8.41 µM). It also gave an MPC (Escherichia coli [19]) of 0.06 µg/mL, an MPC (Escherichia coli [20]) of 0.03 µg/mL and an MIC (Escherichia coli [21]) of 0.03 µg/mL (≈ 0.0631 µM). It also gave an MPC (Escherichia coli [22]) of 0.03 µg/mL, an MIC (Klebsiella pneumoniae [23]) of 0.016 µg/mL (≈ 0.0336 µM) and an MIC (Klebsiella pneumoniae [24]) of 0.016 µg/mL (≈ 0.0336 µM). For the same compound, the MIC (Klebsiella pneumoniae [25]) was 0.008 µg/mL (≈ 0.0168 µM), the MPC (Klebsiella pneumoniae [26]) was 0.125 µg/mL and the MIC (Klebsiella pneumoniae [27]) was 0.008 µg/mL (≈ 0.0168 µM). It also gave an MPC (Escherichia coli [28]) of 0.125 µg/mL.

C[C@@H](O)[C@H]1C(=O)N2C(C(=O)O)=C(S[C@@H]3CN[C@H](CNS(N)(=O)=O)C3)[C@H](C)[C@H]12 [DORIPENEM] gave an MPC (Escherichia coli [1]) of 0.25 µg/mL, an MPC (Escherichia coli [2]) of 0.06 µg/mL and an MPC (Acinetobacter baumannii [29]) of 16 µg/mL. For the same compound, the MIC (Escherichia coli [3]) was 0.03 µg/mL (≈ 0.0713 µM), the MPC (Pseudomonas aeruginosa [30]) was 4 µg/mL and the MPC (Pseudomonas aeruginosa [31]) was 64 µg/mL. For the same compound, the MIC (Klebsiella pneumoniae [4]) was 2 µg/mL (≈ 4.76 µM), the MPC (Escherichia coli [5]) was 0.06 µg/mL and the MPC (Acinetobacter baumannii [32]) was 1 µg/mL. For the same compound, the MIC (Klebsiella pneumoniae [6]) was 2 µg/mL (≈ 4.76 µM), the MPC (Acinetobacter baumannii [33]) was 1 µg/mL and the MIC (Klebsiella pneumoniae [7]) was 2 µg/mL (≈ 4.76 µM). For the same compound, the MIC (Escherichia coli [8]) was 0.03 µg/mL (≈ 0.0713 µM), the MPC (Acinetobacter baumannii [34]) was 4 µg/mL and the MPC (Pseudomonas aeruginosa [35]) was 8 µg/mL. For the same compound, the MPC (Escherichia coli [9]) was 2 µg/mL, the MPC (Escherichia coli [10]) was 0.06 µg/mL and the MPC (Pseudomonas aeruginosa [36]) was 4 µg/mL. The MPC (Escherichia coli [11]) was 0.06 µg/mL, the MPC (Pseudomonas aeruginosa [37]) was >4 µg/mL and the MPC (Pseudomonas aeruginosa [38]) was 4 µg/mL. For the same compound, the MIC (Escherichia coli [12]) was 0.06 µg/mL (≈ 0.143 µM), the MPC (Pseudomonas aeruginosa [39]) was 1 µg/mL and the MPC (Klebsiella pneumoniae [13]) was 64 µg/mL. It also gave an MPC (Escherichia coli [14]) of 0.5 µg/mL, an MPC (Escherichia coli [15]) of 8 µg/mL and an MPC (Acinetobacter baumannii [40]) of 4 µg/mL. The MIC (Klebsiella pneumoniae [16]) was 0.06 µg/mL (≈ 0.143 µM), the MPC (Pseudomonas aeruginosa [41]) was 4 µg/mL and the MPC (Escherichia coli [17]) was 0.125 µg/mL. The MIC (Escherichia coli [18]) was 0.25 µg/mL (≈ 0.595 µM), the MPC (Escherichia coli [19]) was 0.125 µg/mL and the MPC (Escherichia coli [20]) was 0.06 µg/mL. It also gave an MPC (Acinetobacter baumannii [42]) of 1 µg/mL, an MIC (Escherichia coli [21]) of 0.03 µg/mL (≈ 0.0713 µM) and an MPC (Acinetobacter baumannii [43]) of 16 µg/mL. It also gave an MPC (Escherichia coli [22]) of 0.06 µg/mL, an MPC (Acinetobacter baumannii [44]) of 8 µg/mL and an MPC (Pseudomonas aeruginosa [45]) of 2 µg/mL. It also gave an MIC (Klebsiella pneumoniae [23]) of 0.125 µg/mL (≈ 0.297 µM), an MPC (Acinetobacter baumannii [46]) of 8 µg/mL and an MIC (Klebsiella pneumoniae [24]) of 0.06 µg/mL (≈ 0.143 µM). It also gave an MIC (Klebsiella pneumoniae [25]) of 0.06 µg/mL (≈ 0.143 µM), an MPC (Acinetobacter baumannii [47]) of 4 µg/mL and an MPC (Klebsiella pneumoniae [26]) of 0.125 µg/mL. It also gave an MIC (Klebsiella pneumoniae [27]) of 0.06 µg/mL (≈ 0.143 µM), an MPC (Acinetobacter baumannii [48]) of 8 µg/mL and an MPC (Escherichia coli [28]) of 0.125 µg/mL. For the same compound, the MPC (Pseudomonas aeruginosa [49]) was 4 µg/mL.
